Calls of active or inactive are those of the source. The calls are words filed in the database; no cut-off is given here.
Tests used:
[1] = Cytotoxicity against MDCK cells after 40 hrs incubation by CellTiter-Glo assay; assay type: cell-based, Canis lupus familiaris; conditions: dog
How it was run: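 Uninfected MDCK cells were grown overnight in 96-well plates in 1% FBS medium. They were exposed to increasing compound concentrations for 40 h, and viability was read by CellTiter-Glo luminescence.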

[2] = tested on: Influenza A virus; experiment: Antiviral activity against Influenza A virus A/WSN/33(H1N1) infected in MDCK cells assessed as s reduction in cytopathic effect after 40 hrs incubation by CellTiter-Glo assay relative to control; assay type: functional, A/WSN/1933(H1N1)
How it was run: (§1)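 MDCK cells seeded in 96-well plates and grown overnight, then infected with A/WSN/33 (H1N1) at MOI 0.1. Cells were kept in DMEM with 1% FBS, test compound, 2 µg/mL TPCK-trypsin and 1% DMSO final. After 40 h, cell viability was read by CellTiter-Glo luminescence to measure CPE reduction.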

[3] = tested on: Influenza A virus; experiment: Antiviral activity against Influenza A virus A/WSN/33(H1N1) infected in MDCK cells assessed as s reduction in cytopathic effect after 40 hrs incubation by CellTiter-Glo assay; assay type: functional, organism-based; conditions: A/WSN/1933(H1N1); how it was run: as §1
[4] = tested on: Red blood cell; experiment: Inhibition of hemagglutinin in Influenza A virus A/WSN/33(H1N1)) assessed as reduction in virus-induced agglutination of chicken red blood cells pretreated for 1 hr followed by further incubated for 1 hr; assay type: cell-based; conditions: Influenza A virus (A/WSN/1933(H1N1))
How it was run: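 Haemagglutination inhibition: compound was 3-fold serially diluted in saline and mixed with an equal volume of WSN virus (2 HA units) in V-bottom wells. Freshly prepared chicken RBC (1% v/v in saline) were added and incubated at room temperature. cRBC aggregation was scored visually, with anti-HA antibody as comparator.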

[5] = tested on: Influenza A virus; experiment: Antiviral activity against Influenza A virus A/WSN/33(H1N1)) infected in MDCK cells assessed as suppression of virion assembly and release after 8 to 10 hrs post infection by time of addition assay; assay type: functional, organism-based; conditions: A/WSN/1933(H1N1), time 8-10 hrs
How it was run: (§2)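 Cells were seeded in 6-well plates at 5 × 10^5 per well 24 h before infection and kept at 37 °C, 5% CO2. They were infected with WSN at MOI 1. Compound was present during 0-10, 0-2, 2-5, 5-8 or 8-10 h post infection. Lysates were Western-blotted for viral NP, with GAPDH probed and DMSO as control.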

[6] = tested on: Influenza A virus; experiment: Antiviral activity against Influenza A virus A/WSN/33(H1N1)) infected in MDCK cells assessed as inhibition of virus infection at early stage after 2 hrs post infection by time of addition assay; assay type: functional, organism-based; conditions: A/WSN/1933(H1N1); how it was run: as §2
[7] = tested on: Influenza A virus; experiment: Antiviral activity against Influenza A virus A/WSN/33(H1N1)) infected in MDCK cells assessed as inhibition rate by pretreated virus at 50 uM; assay type: functional, A/WSN/1933(H1N1); design: scale not given: the % may be the effect or the level left
[8] = tested on: Influenza A virus; experiment: Antiviral activity against Influenza A virus A/WSN/33(H1N1)) infected in MDCK cells assessed as inhibition rate at 50 uM by co-treatment assay; assay type: functional, A/WSN/1933(H1N1); design: scale not given: the % may be the effect or the level left
[9] = tested on: Influenza A virus; experiment: Antiviral activity against Influenza A virus A/WSN/33(H1N1)) infected in MDCK cells assessed as suppression of viral genome replication after 8 to 10 hrs post infection by time of addition assay; assay type: functional, organism-based; conditions: A/WSN/1933(H1N1), time 8-10 hrs; how it was run: as §2
[10] = tested on: Influenza A virus; experiment: Antiviral activity against Influenza A virus A/WSN/33(H1N1)) infected in MDCK cells assessed as suppression of viral genome translation after 8 to 10 hrs post infection by time of addition assay; assay type: functional, organism-based; conditions: A/WSN/1933(H1N1), time 8-10 hrs; how it was run: as §2
[11] = Binding affinity to recombinant influenza A virus A hemagglutinin by SPR assay
How it was run: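 SPR used HA immobilized to about 16,000 RU. Compounds were injected as analytes at various concentrations in PBS-P running buffer (10 mM phosphate, 2.7 mM KCl, 137 mM NaCl, 0.05% P20, pH 4.5). Flow was 30 µL/min, with 60 s contact and 60 s dissociation, giving KD.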

**Q.** Which CC50 at 40 h [1] does the source give for `CC1(C)CC[C@]2(C(=O)NC[C@H](O)[C@H]3OC(=O)C(O)=C3O)[C@H](O)C[C@]3(C)C(=CC[C@@H]4[C@@]5(C)CC[C@H](O)C(C)(C)[C@@H]5CC[C@]43C)[C@@H]2C1` here?
**A.** 29.7 µM

**Q.** Which “inhibition (INH)” value [2] does the source give for `CCOC(=O)C1=C[C@@H](OC(CC)CC)[C@H](NC(C)=O)[C@@H](N)C1.O=P(O)(O)O` [OSELTAMIVIR PHOSPHATE] here?
**A.** 86.5%

**Q.** And the CC50 at 40 h [1]?
**A.** > 200 µM

**Q.** And the EC50 [3]?
**A.** 12.5 µM

**Q.** Which CC50 at 40 h [1] does the source give for `CC1(C)CC[C@]2(C(=O)NCc3cn(C[C@H](O)[C@H]4OC(=O)C(O)=C4O)nn3)[C@H](O)C[C@]3(C)C(=CC[C@@H]4[C@@]5(C)CC[C@H](O)C(C)(C)[C@@H]5CC[C@]43C)[C@@H]2C1` here?
**A.** 59.3 µM

**Q.** Which “inhibition (INH)” value [2] does the source give for `CC1(C)CC[C@]2(C(=O)NCc3cn(C[C@H](O)[C@H]4OC(=O)C(OCc5ccccc5)=C4OCc4ccccc4)nn3)[C@H](O)C[C@]3(C)C(=CC[C@@H]4[C@@]5(C)CC[C@H](O)C(C)(C)[C@@H]5CC[C@]43C)[C@@H]2C1` here?
**A.** 87%

**Q.** What about the CC50 at 40 h [1] of the same compound?
**A.** > 200 µM

**Q.** What about the EC50 [3] of the same compound?
**A.** 56.6 µM

**Q.** Which “inhibition (INH)” value [2] does the source give for `CC1(C)CC[C@]2(C(=O)NCc3cn(C[C@H](O)[C@H]4OC(=O)C(OCc5ccccc5)=C4OCc4ccccc4)nn3)CC[C@]3(C)C(=CC[C@@H]4[C@@]5(C)CC[C@H](O)C(C)(C)[C@@H]5CC[C@]43C)[C@@H]2C1` here?
**A.** 91.3%

**Q.** And the CC50 at 40 h [1]?
**A.** > 200 µM

**Q.** What about the EC50 [3] of the same compound?
**A.** 19.2 µM

**Q.** Which “inhibition (INH)” value [2] does the source give for `C[C@H]1[C@H](C)CC[C@]2(C(=O)NC[C@H](O)[C@H]3OC(=O)C(OCc4ccccc4)=C3OCc3ccccc3)CC[C@]3(C)C(=CC[C@@H]4[C@@]5(C)CC[C@H](O)C(C)(C)[C@@H]5CC[C@]43C)[C@H]12` here?
**A.** 88.1%

**Q.** What about the CC50 at 40 h [1] of the same compound?
**A.** > 200 µM

**Q.** What about the EC50 [3] of the same compound?
**A.** 26.4 µM

**Q.** For `COC1=C(OC)[C@@H]([C@@H](O)Cn2cc(CNC(=O)[C@]34CCC(C)(C)C[C@H]3C3=CC[C@@H]5[C@@]6(C)CC[C@H](O)C(C)(C)[C@@H]6CC[C@@]5(C)[C@]3(C)CC4)nn2)OC1=O`, which CC50 at 40 h [1] is on record?
**A.** 19.6 µM

**Q.** Which “inhibition (INH)” value [2] does the source give for `C=C(C)[C@@H]1CC[C@]2(C(=O)NC[C@H](O)[C@H]3OC(=O)C(OCc4ccccc4)=C3OCc3ccccc3)CC[C@]3(C)[C@H](CC[C@@H]4[C@@]5(C)CC[C@H](O)C(C)(C)[C@@H]5CC[C@]43C)[C@@H]12` here?
**A.** 89.6%

**Q.** And the CC50 at 40 h [1]?
**A.** > 200 µM

**Q.** What about the EC50 [3] of the same compound?
**A.** 23.7 µM

**Q.** For `C[C@H]1[C@H](C)CC[C@]2(C(=O)NCc3cn(C[C@H](O)[C@H]4OC(=O)C(OCc5ccccc5)=C4OCc4ccccc4)nn3)CC[C@]3(C)C(=CC[C@@H]4[C@@]5(C)CC[C@H](O)C(C)(C)[C@@H]5CC[C@]43C)[C@H]12`, which “inhibition (INH)” value [2] is on record?
**A.** 90.8%

**Q.** And the CC50 at 40 h [1]?
**A.** > 200 µM

**Q.** And the EC50 [3]?
**A.** 25.7 µM

**Q.** For `COC1=C(OC)[C@@H]([C@@H](O)Cn2cc(CNC(=O)[C@]34CC[C@@H](C)[C@H](C)[C@H]3C3=CC[C@@H]5[C@@]6(C)CC[C@H](O)C(C)(C)[C@@H]6CC[C@@]5(C)[C@]3(C)C[C@H]4O)nn2)OC1=O`, which CC50 at 40 h [1] is on record?
**A.** 52.5 µM

**Q.** Which “inhibition (INH)” value [2] does the source give for `CC1(C)CC[C@]2(C(=O)NC[C@H](O)[C@H]3OC(=O)C(OCc4ccccc4)=C3OCc3ccccc3)[C@H](O)C[C@]3(C)C(=CC[C@@H]4[C@@]5(C)CC[C@H](O)C(C)(C)[C@@H]5CC[C@]43C)[C@@H]2C1` here?
**A.** 71.1%

**Q.** And the CC50 at 40 h [1]?
**A.** > 200 µM

**Q.** What about the EC50 [3] of the same compound?
**A.** 30.3 µM

**Q.** What does the source list for `CC(C)[C@@H]1CC[C@]2(C(=O)NC[C@H](O)[C@H]3OC(=O)C(O)=C3O)CC[C@]3(C)[C@H](CC[C@@H]4[C@@]5(C)CC[C@H](O)C(C)(C)[C@@H]5CC[C@]43C)[C@@H]12`?
**A.** inhibition (INH) [2]: 84.4%; CC50 at 40 h [1]: > 200 µM; EC50 [3]: 35.6 µM

**Q.** Which CC50 at 40 h [1] does the source give for `C[C@H]1[C@H](C)CC[C@]2(C(=O)NCc3cn(C[C@H](O)[C@H]4OC(=O)C(O)=C4O)nn3)[C@H](O)C[C@]3(C)C(=CC[C@@H]4[C@@]5(C)CC[C@H](O)C(C)(C)[C@@H]5CC[C@]43C)[C@H]12` here?
**A.** 41.1 µM

**Q.** With `CC1(C)CC[C@]2(C(=O)NCc3cn(C[C@H](O)[C@H]4OC(=O)C(O)=C4O)nn3)CC[C@]3(C)C(=CC[C@@H]4[C@@]5(C)CC[C@H](O)C(C)(C)[C@@H]5CC[C@]43C)[C@@H]2C1` as the compound, how does the CC50 at 40 h [1] read?
**A.** 46.8 µM

**Q.** With `C=C(C)[C@@H]1CC[C@]2(C(=O)NCc3cn(C[C@H](O)[C@H]4OC(=O)C(OCc5ccccc5)=C4OCc4ccccc4)nn3)CC[C@]3(C)[C@H](CC[C@@H]4[C@@]5(C)CC[C@H](O)C(C)(C)[C@@H]5CC[C@]43C)[C@@H]12` as the compound, how does the inhibition [4] read?
**A.** Dose-dependent effect

**Q.** And the “inhibition (INH)” value [2]?
**A.** 89.6%

**Q.** What about the CC50 at 40 h [1] of the same compound?
**A.** > 200 µM

**Q.** What about the Activity [5] of the same compound?
**A.** Active

**Q.** What about the Activity [6] of the same compound?
**A.** Active

**Q.** What about the Activity [7] of the same compound?
**A.** 87%

**Q.** And the Activity [8]?
**A.** 75%

**Q.** What about the Activity [9] of the same compound?
**A.** Active

**Q.** And the Activity [10]?
**A.** Active

**Q.** And the Kd [11]?
**A.** 3.76 µM

**Q.** And the EC50 [3]?
**A.** 8.7 µM

**Q.** For `COC1=C(OC)[C@@H]([C@@H](O)Cn2cc(CNC(=O)[C@]34CCC(C)(C)C[C@H]3C3=CC[C@@H]5[C@@]6(C)CC[C@H](O)C(C)(C)[C@@H]6CC[C@@]5(C)[C@]3(C)C[C@H]4O)nn2)OC1=O`, which CC50 at 40 h [1] is on record?
**A.** 5.6 µM

**Q.** Which CC50 at 40 h [1] does the source give for `C=C(C)[C@@H]1CC[C@@]2(C(=O)NCc3cn(C[C@H](O)[C@H]4OC(=O)C(OC)=C4OC)nn3)[C@H]1[C@H]1CC[C@@H]3[C@@]4(C)CC[C@H](O)C(C)(C)[C@@H]4CC[C@@]3(C)[C@]1(C)C[C@H]2O` here?
**A.** 43.9 µM

**Q.** What does the source list for `C=C(C)[C@@H]1CC[C@]2(C(=O)NCc3cn(C[C@H](O)[C@H]4OC(=O)C(O)=C4O)nn3)CC[C@]3(C)[C@H](CC[C@@H]4[C@@]5(C)CC[C@H](O)C(C)(C)[C@@H]5CC[C@]43C)[C@@H]12`?
**A.** inhibition (INH) [2]: 93.1%; CC50 at 40 h [1]: > 200 µM; Kd [11]: 8.04 µM; EC50 [3]: 41.3 µM

**Q.** For `CC1(C)CC[C@]2(C(=O)NC[C@H](O)[C@H]3OC(=O)C(OCc4ccccc4)=C3OCc3ccccc3)CC[C@]3(C)C(=CC[C@@H]4[C@@]5(C)CC[C@H](O)C(C)(C)[C@@H]5CC[C@]43C)[C@@H]2C1`, which “inhibition (INH)” value [2] is on record?
**A.** 81.9%

**Q.** And the CC50 at 40 h [1]?
**A.** > 200 µM

**Q.** And the EC50 [3]?
**A.** 25.3 µM

**Q.** With `CC1(C)CC[C@]2(C(=O)NC[C@H](O)[C@H]3OC(=O)C(O)=C3O)CC[C@]3(C)C(=CC[C@@H]4[C@@]5(C)CC[C@H](O)C(C)(C)[C@@H]5CC[C@]43C)[C@@H]2C1` as the compound, how does the CC50 at 40 h [1] read?
**A.** 41.9 µM
